In series [1] the test system is Mus musculus. Briefly: Anticonvulsant activity in NMRI mouse assessed as protection against maximal electroshock-induced seizures at 20 to 100 mg/kg, ip after 4 hrs. The class given is functional, organism-based. Summed up: (§1)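 Mice received 20, 40 and 100 mg/kg test doses. Seizures were induced by electrical shock (MES) or PTZ injection (scPTZ) at 0.5 and 4 h after dosing. The value recorded is the minimal dose protecting more than 50% of mice against seizure.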

The subject of series [2] is Mus musculus. Kind of series: Anticonvulsant activity in NMRI mouse assessed as protection against maximal electroshock-induced seizures at 20 to 100 mg/kg, ip after 0.5 hrs. Type of series: functional, organism-based. Summed up: as §1
The test system of series [3] is Mus musculus. Kind of series: Anticonvulsant activity in NMRI mouse assessed as protection against subcutaneous pentylene tetrazole-induced seizure at 20 to 100 mg/kg, ip after 4 hrs. The class given is functional, organism-based. Put shortly: as §1
For series [4], the system named is Mus musculus. Briefly: Neurotoxicity in NMRI mouse assessed as minimal motor impairment at 20 to 100 mg/kg, ip after 0.5 hrs by rotarod test. The conditions noted are these: in vivo. Further details: dose 20-100 mg/kg, route intraperitoneal. Type of series: toxicity, organism-based. Put shortly:
(§2)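 Rotarod motor-impairment test in mice given 20, 40 and 100 mg/kg doses, read 0.5 and 4 h after administration. The value recorded is the minimal dose producing toxicity in more than 50% of mice.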

Series [5] deals with Mus musculus. Briefly: Anticonvulsant activity in ip dosed NMRI mouse assessed as dose required to cause protection against subcutaneous pentylene tetrazole-induced seizure after 0.5 hrs. The class given is functional. The conditions noted are these: read-out: MED. Summed up:
as §1

The subject of series [6] is Mus musculus. Briefly: Neurotoxicity in NMRI mouse assessed as minimal motor impairment at 20 to 100 mg/kg, ip after 4 hrs by rotarod test. The arrangement: dose 20-100 mg/kg, route intraperitoneal. Particulars: in vivo. The class given is toxicity, organism-based. Put shortly:
as §2

The test system of series [7] is Mus musculus. Briefly: Anticonvulsant activity in ip dosed NMRI mouse assessed as dose required to cause protection against subcutaneous pentylene tetrazole-induced seizure after 4 hrs. Type of series: functional. Particulars: read-out: MED. Put shortly: as §1
The nature of series [8]: Neurotoxicity in ip dosed NMRI mouse assessed as dose required to cause minimal motor impairment after 4 hrs by rotarod test. Type of series: toxicity, organism-based. Particulars: in vivo, read-out: MTC50. Summed up: as §2
Series [9] concerns Mus musculus. Kind of series: Anticonvulsant activity in ip dosed NMRI mouse assessed as dose required to cause protection against maximal electroshock-induced seizures after 4 hrs. The class given is functional. The conditions noted are these: read-out: MED. Summed up:
as §1

Series [10] concerns Mus musculus. Kind of series: Anticonvulsant activity in NMRI mouse assessed as protection against subcutaneous pentylene tetrazole-induced seizure at 20 to 100 mg/kg, ip after 0.5 hrs. Type of series: functional, organism-based. Summed up:
as §1

Series [11] deals with Mus musculus. Kind of series: Anticonvulsant activity in ip dosed NMRI mouse assessed as dose required to cause protection against maximal electroshock-induced seizures after 0.5 hrs. The conditions noted are these: read-out: MED. The class given is functional. Summed up:
as §1

The nature of series [12]: Neurotoxicity in ip dosed NMRI mouse assessed as dose required to cause minimal motor impairment after 0.5 hrs by rotarod test. The conditions noted are these: in vivo, read-out: MTC50. Type of series: toxicity, organism-based. Put shortly:
as §2

Active and inactive are the calls of the source. The calls are words filed in the database; no cut-off is given here.

As to `C#CCO/N=C/c1c(-c2ccc(F)cc2)nc2ccc(Br)cn12`, the outcome in the series on Mus musculus [1], in the series on Mus musculus [2] and in the series with Mus musculus [3] was inactive. Also, the Activity result in the series on Mus musculus [4] and with Mus musculus [6] was “Non-toxic” in each case. Moreover, in the series with Mus musculus [5], the minimal effective dose came out at 40 mg/kg.

Consider `O=[N+]([O-])c1ccc(Cn2cc(CO/N=C/c3c(-c4ccc(F)cc4)nc4ccc(Br)cn34)nn2)cc1`, for which the minimal effective dose in the series with Mus musculus [7] was found to be 100 mg/kg; in the series on Mus musculus [5], 40 mg/kg; in the series on Mus musculus [9], 100 mg/kg. Besides, in the series with Mus musculus [2], the result was inactive. Further, in the series on Mus musculus [4], the Activity result was “Non-toxic”. The TD50 at 4 h in series [8] was determined as 100 mg/kg.

As to `Cc1ccc(Cn2cc(CO/N=C/c3c(-c4ccccc4)nc4c(C)cccn34)nn2)cc1`, the result in the series with Mus musculus [1], with Mus musculus [2], in the series with Mus musculus [3] and in the series on Mus musculus [10] was inactive. Besides, the Activity result in the series with Mus musculus [4] and in the series on Mus musculus [6] was “Non-toxic” in each case.

For the compound `Cc1ccc(Cn2cc(CO/N=C/c3c(-c4ccc(C)cc4)nc4c(C)cccn34)nn2)cc1`, the result with Mus musculus [1], in the series on Mus musculus [2], with Mus musculus [3] and with Mus musculus [10] was inactive. For the same compound, the Activity result in the series on Mus musculus [4] and in the series on Mus musculus [6] was “Non-toxic” throughout.

On to `O=C1NC(=O)C(c2ccccc2)(c2ccccc2)N1` [PHENYTOIN], for which the minimal effective dose with Mus musculus [11] and in the series on Mus musculus [9] was 20 mg/kg each time.

As for `Cc1ccc(Cn2cc(CO/N=C/c3c(-c4ccccc4)nc4ccc(Br)cn34)nn2)cc1`, the result with Mus musculus [1], in the series with Mus musculus [2], in the series on Mus musculus [3] and in the series on Mus musculus [10] was inactive. The Activity entry in the series with Mus musculus [4] and in the series with Mus musculus [6] was “Non-toxic” throughout.

For `C#CCO/N=C/c1c(-c2ccc(C)cc2)nc2c(C)cccn12`, the minimal effective dose was found to be 20 mg/kg in the series on Mus musculus [7], 20 mg/kg in the series on Mus musculus [11], 20 mg/kg in the series with Mus musculus [5] and 40 mg/kg in the series with Mus musculus [9]. Further, the Activity entry in the series on Mus musculus [4] and in the series with Mus musculus [6] was “Non-toxic” in each case.

Regarding `Cc1ccc(-c2nc3c(C)cccn3c2/C=N/OCc2cn(Cc3ccc(C#N)cc3)nn2)cc1`, the minimal effective dose in the series with Mus musculus [7] came to 100 mg/kg. Besides, the result in the series on Mus musculus [1], in the series with Mus musculus [2] and in the series on Mus musculus [10] was inactive. Also, the Activity result in the series with Mus musculus [4] was “Non-toxic”. In addition, the TD50 at 4 h in series [8] was 100 mg/kg.

Take `Cc1cccn2c(/C=N/OCc3cn(Cc4ccc([N+](=O)[O-])cc4)nn3)c(-c3ccccc3)nc12`: the outcome with Mus musculus [1], in the series with Mus musculus [2], in the series on Mus musculus [3] and in the series on Mus musculus [10] was inactive. Besides, the Activity result in the series on Mus musculus [4] and in the series on Mus musculus [6] was “Non-toxic” in each case.

For `COc1ccc(Cn2cc(CO/N=C/c3c(-c4ccc(F)cc4)nc4ccc(Br)cn34)nn2)cc1`, the outcome in the series on Mus musculus [1], with Mus musculus [2], in the series with Mus musculus [3] and in the series with Mus musculus [10] was inactive. Moreover, the Activity result in the series on Mus musculus [4] and with Mus musculus [6] was “Non-toxic” each time.

In the case of `N#Cc1ccc(Cn2cc(CO/N=C/c3c(-c4ccc(F)cc4)nc4ccc(Br)cn34)nn2)cc1`, the minimal effective dose in the series on Mus musculus [7] and in the series on Mus musculus [9] was 100 mg/kg in each case. Besides, the result in the series on Mus musculus [2] and with Mus musculus [10] was inactive. The Activity entry in the series with Mus musculus [4] is reported as “Non-toxic”. The TD50 at 4 h in [8] turned out to be 100 mg/kg.

Turning to `Cc1ccc(-c2nc3ccc(Br)cn3c2/C=N/OCc2cn(Cc3ccc([N+](=O)[O-])cc3)nn2)cc1`, the minimal effective dose in the series on Mus musculus [7] was 20 mg/kg; with Mus musculus [11], 40 mg/kg; with Mus musculus [5], 20 mg/kg; with Mus musculus [9] it was 100 mg/kg. For the same compound, the Activity entry in the series with Mus musculus [4] and in the series with Mus musculus [6] was “Non-toxic” throughout.

Turning to `Cc1cccn2c(/C=N/OCc3cn(Cc4ccc([N+](=O)[O-])cc4)nn3)c(-c3ccc(F)cc3)nc12`, the minimal effective dose in the series with Mus musculus [7] was 40 mg/kg. For the same compound, the result in the series with Mus musculus [1], in the series with Mus musculus [2] and with Mus musculus [10] was inactive. Also, in [8], the TD50 at 4 h worked out at 100 mg/kg. In addition, the TD50 at 0.5 h in series [12] was 100 mg/kg.

With `Cc1cccn2c(/C=N/OCc3cn(Cc4ccc(C#N)cc4)nn3)c(-c3ccc(F)cc3)nc12`, the minimal effective dose with Mus musculus [7] stood at 40 mg/kg. The result in the series with Mus musculus [1], in the series with Mus musculus [2] and with Mus musculus [10] was inactive. Also, in series [8], the TD50 at 4 h was determined as 100 mg/kg. In addition, the TD50 at 0.5 h in series [12] amounted to 100 mg/kg.

In the case of `Cc1cccn2c(/C=N/O)c(-c3ccccc3)nc12`, the result in the series with Mus musculus [1], in the series on Mus musculus [2], with Mus musculus [3] and with Mus musculus [10] was inactive. Also, the Activity entry in the series with Mus musculus [4] and in the series with Mus musculus [6] was “Non-toxic” in each case.

With `Cc1ccc(-c2nc3c(C)cccn3c2/C=N/OCc2cn(Cc3ccc([N+](=O)[O-])cc3)nn2)cc1`, the minimal effective dose in the series on Mus musculus [7] turned out to be 20 mg/kg; with Mus musculus [11], 40 mg/kg; with Mus musculus [5] it was 20 mg/kg; in the series on Mus musculus [9], 40 mg/kg. The Activity entry with Mus musculus [4] and with Mus musculus [6] was “Non-toxic” each time.

As for `C#CCO/N=C/c1c(-c2ccccc2)nc2ccc(Br)cn12`, the outcome with Mus musculus [1], in the series on Mus musculus [2], in the series on Mus musculus [3] and in the series with Mus musculus [10] was inactive. For the same compound, the Activity entry in the series with Mus musculus [4] and in the series on Mus musculus [6] was “Non-toxic” throughout.

For the compound `O/N=C/c1c(-c2ccccc2)nc2ccc(Br)cn12`, the result in the series with Mus musculus [1], with Mus musculus [2], with Mus musculus [3] and in the series with Mus musculus [10] was inactive. Further, the Activity result with Mus musculus [4] and in the series on Mus musculus [6] was “Non-toxic” each time.

The values above are taken from ChEMBL document CHEMBL2385051, “Facile synthesis of new imidazo[1,2-a]pyridines carrying 1,2,3-triazoles via click chemistry and their antiepileptic studies” (Bioorg Med Chem Lett, 2013).
